According to publication PMC9064899 (The FEBS journal, 2021):
Residue numbers refer to the chain shown, from its start.

What was measured:
[1] = target: T1, UBIAD1 (Homo sapiens, UniProt Q9Y5Z9); test: UBIAD1 activity with exogenous isoprenyl pyrophosphates in statin-blocked cells; format: cell-based; conditions: 1 μM vitamin K3, 10 μM atorvastatin or simvastatin, 20 μM GPP, FPP or GGPP
T1 sequence (Q9Y5Z9 1-338): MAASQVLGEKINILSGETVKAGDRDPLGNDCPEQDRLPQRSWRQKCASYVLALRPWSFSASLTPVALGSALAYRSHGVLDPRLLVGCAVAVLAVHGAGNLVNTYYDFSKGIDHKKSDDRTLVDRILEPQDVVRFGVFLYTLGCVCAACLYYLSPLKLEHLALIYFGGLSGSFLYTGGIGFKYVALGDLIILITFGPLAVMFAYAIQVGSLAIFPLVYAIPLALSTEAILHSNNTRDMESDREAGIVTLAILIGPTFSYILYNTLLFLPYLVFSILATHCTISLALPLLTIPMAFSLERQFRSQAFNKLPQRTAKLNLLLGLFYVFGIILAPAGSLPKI
Procedure, shortened: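 FIXgla-PC/HEK293 reporter cells were pre-incubated for 12 h with 10 μM atorvastatin or simvastatin to block endogenous isoprenyl pyrophosphate. Medium then contained 1 μM vitamin K3, statin (10 μM) and 20 μM GPP, FPP or GGPP as side-chain substrate. Carboxylated FIXgla-PC was quantified by ELISA and normalized to GGPP (100%). Mean ± SD, n=3 independent experiments.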

[2] = target: T2, UBIAD1 K181A (Homo sapiens, UniProt Q9Y5Z9, K181A); test: GGPP recognition by UBIAD1 variant; format: cell-based; conditions: 1 μM vitamin K3, statin-blocked mevalonate pathway
T2 sequence (Q9Y5Z9 1-338 K181A): T1 sequence (Q9Y5Z9 1-338) with K181A
Procedure, shortened: (§1)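 Ubiad1-knockout FIXgla-PC/HEK293 cells were transiently transfected with wild-type or mutant UBIAD1. At 24 h they were pre-treated with 10 μM atorvastatin for 3 h. They were then given 1 μM vitamin K3, 10 μM atorvastatin and increasing GGPP for 24 h. Carboxylated FIXgla-PC was read by ELISA, and GGPP EC50 came from a curve fit. Mean ± SD.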

[3] = target: T3, UBIAD1 G186R (Homo sapiens, UniProt Q9Y5Z9, G186R); test: GGPP recognition by UBIAD1 variant; format: cell-based; conditions: 1 μM vitamin K3, statin-blocked mevalonate pathway
T3 sequence (Q9Y5Z9 1-338 G186R): T1 sequence (Q9Y5Z9 1-338) with G186R
Procedure, shortened: as §1

[4] = system: UBIAD1-deficient FIXgla-PC/HEK293 reporter cells; test: VKD carboxylation of FIXgla-PC supported by K vitamins in UBIAD1-knockout cells; format: cell-based, human; conditions: for support of VKD carboxylation of reporter protein: UBIAD1-deficient (knockout) FIXgla-PC/HEK293 cells
Procedure, shortened: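 Ubiad1-knockout FIXgla-PC/HEK293 reporter cells were cultured for 24 h with increasing concentrations of vitamin K1, MK-4, vitamin K3, or menaquinones with 1–4 or 7 isoprene units. K vitamin stocks were made in polyethoxylated castor oil. Carboxylated FIXgla-PC was determined by ELISA, and half-maximal stimulation concentration (EC50) came from curve fitting. Mean ± SD.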

[5] = system: FIXgla-PC/HEK293 reporter cells; test: VKD carboxylation of reporter protein FIXgla-PC supported by K vitamins; format: cell-based, human; conditions: intact FIXgla-PC/HEK293 cells, 0.015 nM to 1000 nM, 24 hours
Procedure, shortened: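 Intact FIXgla-PC/HEK293 cells (stable reporter: protein C with factor IX Gla domain) were grown in DMEM/F12 with 10% FBS. They were incubated for 24 h with vitamin K1, MK-4, vitamin K3 or MK-1/2/3/4/7 at 0.015 nM to 1000 nM, from stocks in polyethoxylated castor oil. Carboxylated reporter was measured by ELISA (anti-carboxylated FIXgla capture, HRP anti-protein C, ABTS).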

[6] = system: mutant zebrafish; conditions: L65Q mutant zebrafish; cited from earlier work
[7] = system: kidneys; conditions: kidneys of atorvastatin-treated mice; cited from earlier work
[8] = system: FIXgla-PC/HEK293 reporter cells; test: Inhibition of vitamin K1-supported VKD carboxylation; format: cell-based, human; conditions: 5 μM vitamin K1 as substrate, 24 hours
Procedure, shortened: (§2)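 HEK293 cells stably expressing FIXgla-PC (protein C whose Gla domain is replaced by that of factor IX), grown in DMEM/F12 with 10% FBS. Vitamin K stocks are made in polyethoxylated castor oil. Cells are cultured with vitamin K for 24 h. The medium is collected and used directly in an ELISA for carboxylated FIXgla-PC, with an anti-carboxylated FIX Gla-domain mAb, HRP anti-protein C and ABTS substrate.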

[9] = system: FIXgla-PC/HEK293 reporter cells; test: Inhibition of vitamin K3-supported VKD carboxylation; format: cell-based, human; conditions: 1 μM vitamin K3 as substrate, 24 hours
Procedure, shortened: as §2

## CC(C)=CCC/C(C)=C/CC/C(C)=C/COP(=O)(O)OP(=O)(O)O [FPP, farnesyl pyrophosphate]
[1]
  support of VKD carboxylation as side chain source: support VKD carboxylation

## CC(C)=CCC/C(C)=C/CC/C(C)=C/CC/C(C)=C/COP(=O)(O)OP(=O)(O)O [GGPP, geranylgeranyl pyrophosphate]
[2]
  increase of EC50 value of GGPP vs wild-type: 5 fold
[3]
  increase of EC50 value of GGPP vs wild-type: 5 fold
[1]
  support of VKD carboxylation as side chain source: support VKD carboxylation

## CC(C)=CCC/C(C)=C/COP(=O)(O)OP(=O)(O)O [GPP, geranyl pyrophosphate]
[1]
  support of VKD carboxylation as side chain source: support VKD carboxylation

## CC(C)=CCC1=C(C)C(=O)c2ccccc2C1=O [MK-1]
[4]
  support of VKD carboxylation of reporter protein: unable to support VKD carboxylation

## CC(C)=CCC/C(C)=C/CC/C(C)=C/CC/C(C)=C/CC1=C(C)C(=O)c2ccccc2C1=O [MK-4, menaquinone-4]
[5]
  support of VKD carboxylation of reporter protein: efficiently support VKD carboxylation
[4]
  support of VKD carboxylation of reporter protein: efficiently support VKD carboxylation
[6]
  rescue of the vascular phenotype: 58%

## CC(C)=CCC/C(C)=C/CC/C(C)=C/CC/C(C)=C/CC/C(C)=C/CC/C(C)=C/CC/C(C)=C/CC1=C(C)C(=O)c2ccccc2C1=O [MK-7]
[5]
  support of VKD carboxylation of reporter protein: efficiently support VKD carboxylation
[4]; MK-7 higher than MK-4
  carboxylation efficiency relative to MK-4: about 3 fold
[4]; read-out: EC50 (half-maximal stimulation concentration) of K vitamins for VKD carboxylation, UBIAD1-deficient FIXgla-PC/HEK293 cells
  EC50: 2.3 nM

## CC(C)c1c(C(=O)Nc2ccccc2)c(-c2ccccc2)c(-c2ccc(F)cc2)n1CC[C@@H](O)C[C@@H](O)CC(=O)O [atorvastatin]
[7]
  reduction of MK-4 production: ~ 45%
[8]
  effect on vitamin K1-supported carboxylation: do not affect vitamin K1-supported carboxylation
[9]
  inhibition of VKD carboxylation: dose-response inhibition of VKD carboxylation

## CCC(C)(C)C(=O)O[C@H]1C[C@@H](C)C=C2C=C[C@H](C)[C@H](CC[C@@H]3C[C@@H](O)CC(=O)O3)[C@H]21 [simvastatin]
[8]
  effect on vitamin K1-supported carboxylation: do not affect vitamin K1-supported carboxylation
[9]
  inhibition of VKD carboxylation: dose-response inhibition of VKD carboxylation

## CC1=C(C/C=C(\C)CCC[C@H](C)CCC[C@H](C)CCCC(C)C)C(=O)c2ccccc2C1=O [vitamin K1, phylloquinone]
[4]
  support of VKD carboxylation of reporter protein: efficiently support VKD carboxylation
[6]
  rescue of the vascular phenotype: 6%
